The source made the active and inactive calls. No cut-off for these calls is given here.

The target in series [1] is Neuronal acetylcholine receptor; alpha2/beta4 (Rattus norvegicus, UniProt P12389+P12392). The experiment in a line: Displacement of [3H] epibatidine from rat alpha2beta4 nAChR by beta scintillation counting. Format: protein-complex assay. A general note: Displacement assays read how much labelled ligand stays bound in the presence of the test substance.
For series [2], the target named is T1, Alpha-1B adrenergic receptor (Homo sapiens) (UniProt P35368).
T1 sequence (whole entry): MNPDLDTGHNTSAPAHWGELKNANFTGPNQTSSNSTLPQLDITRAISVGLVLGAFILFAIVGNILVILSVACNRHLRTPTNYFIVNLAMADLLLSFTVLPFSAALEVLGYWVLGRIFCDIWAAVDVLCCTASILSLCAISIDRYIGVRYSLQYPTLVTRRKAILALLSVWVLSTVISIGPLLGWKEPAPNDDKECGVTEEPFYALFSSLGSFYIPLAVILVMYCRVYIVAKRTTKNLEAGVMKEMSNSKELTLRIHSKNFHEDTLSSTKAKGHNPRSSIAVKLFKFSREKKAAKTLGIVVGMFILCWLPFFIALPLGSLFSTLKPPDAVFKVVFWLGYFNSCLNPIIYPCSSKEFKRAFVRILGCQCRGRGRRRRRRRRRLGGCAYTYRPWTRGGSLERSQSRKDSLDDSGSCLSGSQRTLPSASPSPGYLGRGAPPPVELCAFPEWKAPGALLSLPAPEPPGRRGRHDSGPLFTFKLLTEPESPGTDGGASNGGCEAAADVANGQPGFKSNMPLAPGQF
The experiment in a line: Displacement of [3H]Prazosin from alpha1B adrenergic receptor at 10 uM.

The target in series [3] is T2, Muscarinic acetylcholine receptor M2 (Homo sapiens) (UniProt P08172).
T2 sequence (whole entry): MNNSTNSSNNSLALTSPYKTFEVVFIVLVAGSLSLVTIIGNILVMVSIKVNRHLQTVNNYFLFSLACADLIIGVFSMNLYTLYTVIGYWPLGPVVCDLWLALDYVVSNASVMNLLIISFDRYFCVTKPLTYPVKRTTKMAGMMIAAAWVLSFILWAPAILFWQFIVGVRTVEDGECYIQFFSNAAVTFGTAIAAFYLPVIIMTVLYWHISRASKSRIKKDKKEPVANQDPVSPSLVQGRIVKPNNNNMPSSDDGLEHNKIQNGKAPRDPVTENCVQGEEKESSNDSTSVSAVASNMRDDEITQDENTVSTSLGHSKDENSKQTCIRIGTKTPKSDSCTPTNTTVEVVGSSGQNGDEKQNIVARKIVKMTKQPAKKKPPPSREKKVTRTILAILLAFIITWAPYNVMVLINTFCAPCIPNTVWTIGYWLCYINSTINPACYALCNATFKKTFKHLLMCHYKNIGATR
Kind of series: Displacement of [3H]QNB from M2 receptor at 10 uM.

In series [4] the target is Acetylcholine receptor; alpha1/beta1/delta/gamma (Homo sapiens) (UniProt P02708+P07510+P11230+Q07001). The experiment in a line: Agonist activity at human alpha1beta1gammadelta nAChR expressed in TE671/RD cells at 10 uM by 86Rb+ flux assay. Format: functional, cell-based. The procedure, abridged: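 Human clonal TE671/RD cells endogenously express muscle-type α1*-nAChRs (α1, β1, γ, δ). Cells were kept at low passage (1−26 from frozen stocks). Function was read as 86Rb+ efflux, with agonist and antagonist modes tested up to 10 μM.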

Series [5] is described as follows: Inhibition of CYP3A up to 10 uM. Format: ADME. In short, it runs like this: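 Percent inhibition of CYP isoforms (CYP1A, CYP2C9, CYP2C19, CYP2D6, CYP3A; CYP1A2 reported) with test compound at concentrations up to 10 μM.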
In series [6] the target is D(1B) dopamine receptor (Homo sapiens) (UniProt P21918). The experiment in a line: Displacement of [3H][…] from D5 at 10 uM.
The target in series [7] is Neuronal acetylcholine receptors; alpha-3/beta-4, alpha-5, beta-2 (Homo sapiens) (UniProt P17787+P30926+P32297+P30532). Kind of series: Antagonist activity at alpha3beta4alpha5beta2 in human SH-SY5Y cells at 10 uM by 86Rb+ flux assay. Format: functional, cell-based. In short, it runs like this: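 Human neuroblastoma SH-SY5Y cells endogenously express α3β4* nAChRs (α3, β4, probably α5, sometimes β2); their α7 receptors give no signal under these conditions. Cells were kept at low passage (1−26 from frozen stocks). Function was read as 86Rb+ efflux, with agonist and antagonist modes tested up to 10 μM.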
Sequence of Neuronal acetylcholine receptors; alpha-3/beta-4, alpha-5, beta-2 (Homo sapiens) (P17787 whole entry, looked up): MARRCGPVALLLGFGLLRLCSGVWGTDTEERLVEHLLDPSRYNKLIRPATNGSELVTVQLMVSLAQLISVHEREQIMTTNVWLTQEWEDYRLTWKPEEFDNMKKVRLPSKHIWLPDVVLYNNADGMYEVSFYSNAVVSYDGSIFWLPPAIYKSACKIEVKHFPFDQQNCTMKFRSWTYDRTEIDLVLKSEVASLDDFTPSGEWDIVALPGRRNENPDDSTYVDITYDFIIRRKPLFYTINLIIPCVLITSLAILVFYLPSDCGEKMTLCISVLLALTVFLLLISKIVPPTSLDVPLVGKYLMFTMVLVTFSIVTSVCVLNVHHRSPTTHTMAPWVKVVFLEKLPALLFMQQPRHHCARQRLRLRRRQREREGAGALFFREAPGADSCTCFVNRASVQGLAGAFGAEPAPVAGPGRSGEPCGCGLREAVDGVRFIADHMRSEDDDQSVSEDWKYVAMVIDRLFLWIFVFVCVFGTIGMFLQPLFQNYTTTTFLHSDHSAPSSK
Sequence of Neuronal acetylcholine receptors; alpha-3/beta-4, alpha-5, beta-2 (Homo sapiens) (P30532 whole entry, looked up): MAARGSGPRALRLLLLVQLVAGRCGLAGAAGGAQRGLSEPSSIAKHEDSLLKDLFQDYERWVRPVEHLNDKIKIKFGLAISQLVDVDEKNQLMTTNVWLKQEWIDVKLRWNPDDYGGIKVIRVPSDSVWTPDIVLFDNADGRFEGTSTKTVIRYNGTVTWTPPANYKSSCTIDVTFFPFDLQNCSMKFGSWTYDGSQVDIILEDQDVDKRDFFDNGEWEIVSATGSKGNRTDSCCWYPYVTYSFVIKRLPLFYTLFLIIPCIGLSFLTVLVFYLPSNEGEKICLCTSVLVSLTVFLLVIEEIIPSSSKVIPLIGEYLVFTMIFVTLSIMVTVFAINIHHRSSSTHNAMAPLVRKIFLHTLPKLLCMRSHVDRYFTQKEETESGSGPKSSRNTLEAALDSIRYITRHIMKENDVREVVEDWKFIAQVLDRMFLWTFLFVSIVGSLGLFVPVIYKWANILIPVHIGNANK
Sequence of Neuronal acetylcholine receptors; alpha-3/beta-4, alpha-5, beta-2 (Homo sapiens) (P30926 whole entry, looked up): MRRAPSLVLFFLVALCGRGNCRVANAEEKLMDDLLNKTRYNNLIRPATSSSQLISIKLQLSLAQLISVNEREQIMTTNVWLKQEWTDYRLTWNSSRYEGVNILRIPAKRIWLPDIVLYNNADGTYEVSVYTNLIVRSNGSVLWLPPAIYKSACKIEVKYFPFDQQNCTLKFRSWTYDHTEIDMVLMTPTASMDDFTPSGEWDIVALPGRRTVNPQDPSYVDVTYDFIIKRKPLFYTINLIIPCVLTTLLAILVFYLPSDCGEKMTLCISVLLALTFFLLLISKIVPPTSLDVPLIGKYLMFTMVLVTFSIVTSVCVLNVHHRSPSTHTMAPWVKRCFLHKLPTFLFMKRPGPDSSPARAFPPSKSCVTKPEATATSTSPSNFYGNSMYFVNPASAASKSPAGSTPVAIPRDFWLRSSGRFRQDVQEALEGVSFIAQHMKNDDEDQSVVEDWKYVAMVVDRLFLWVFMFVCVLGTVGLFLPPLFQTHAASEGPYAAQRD
Sequence of Neuronal acetylcholine receptors; alpha-3/beta-4, alpha-5, beta-2 (Homo sapiens) (P32297 whole entry, looked up): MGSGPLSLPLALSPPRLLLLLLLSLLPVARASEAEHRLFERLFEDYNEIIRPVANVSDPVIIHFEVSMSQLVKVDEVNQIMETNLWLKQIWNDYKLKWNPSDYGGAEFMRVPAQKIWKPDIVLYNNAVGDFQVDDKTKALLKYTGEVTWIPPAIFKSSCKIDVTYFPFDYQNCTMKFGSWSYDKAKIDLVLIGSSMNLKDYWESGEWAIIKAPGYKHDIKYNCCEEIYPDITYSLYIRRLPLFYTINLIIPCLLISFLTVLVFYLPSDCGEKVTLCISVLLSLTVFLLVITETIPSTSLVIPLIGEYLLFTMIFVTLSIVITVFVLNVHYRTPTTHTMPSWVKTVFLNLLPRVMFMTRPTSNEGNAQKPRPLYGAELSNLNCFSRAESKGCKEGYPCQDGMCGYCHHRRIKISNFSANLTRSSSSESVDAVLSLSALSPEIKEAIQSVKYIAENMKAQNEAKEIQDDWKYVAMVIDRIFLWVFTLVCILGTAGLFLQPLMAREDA

Series [8] addresses 5-hydroxytryptamine receptor 6 (Homo sapiens) (UniProt P50406). The experiment in a line: Displacement of [3H]LSD from 5-HT6 at 10 uM.
The target of series [9] is Neuronal acetylcholine receptor; alpha3/beta4 (Rattus norvegicus, UniProt P04757+P12392). The experiment in a line: Displacement of [3H] epibatidine from rat alpha3beta4 nAChR by beta scintillation counting. Format: protein-complex assay.
Series [10] has as its target Neuronal acetylcholine receptor; alpha4/beta2 (Homo sapiens, UniProt P17787+P43681). The experiment in a line: Agonist activity at human high sensitive and low sensitive alpha4beta2 nAChR expressed in SH-EP1 cells assessed as 86Rb+ ion efflux by flip-plate technique relative to sazetidine-A. Format: functional, cell-based. In short, it runs like this:
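SH-EP1-hα4β2 cells (stably transfected human α4 and β2, low passage 1−26) express mixed high- and low-sensitivity α4β2-nAChRs. Efficacy was measured by 86Rb+ flux on this mixed population. High-sensitivity efficacy was extrapolated by defining a reference agonist as 100% full agonist at the HS receptor.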

Series [11] deals with Sodium-dependent dopamine transporter (Homo sapiens) (UniProt Q01959). The experiment in a line: Displacement of [3H]WIN35428 from DAT at 10 uM.
Sequence of Sodium-dependent dopamine transporter (Homo sapiens) (Q01959 whole entry): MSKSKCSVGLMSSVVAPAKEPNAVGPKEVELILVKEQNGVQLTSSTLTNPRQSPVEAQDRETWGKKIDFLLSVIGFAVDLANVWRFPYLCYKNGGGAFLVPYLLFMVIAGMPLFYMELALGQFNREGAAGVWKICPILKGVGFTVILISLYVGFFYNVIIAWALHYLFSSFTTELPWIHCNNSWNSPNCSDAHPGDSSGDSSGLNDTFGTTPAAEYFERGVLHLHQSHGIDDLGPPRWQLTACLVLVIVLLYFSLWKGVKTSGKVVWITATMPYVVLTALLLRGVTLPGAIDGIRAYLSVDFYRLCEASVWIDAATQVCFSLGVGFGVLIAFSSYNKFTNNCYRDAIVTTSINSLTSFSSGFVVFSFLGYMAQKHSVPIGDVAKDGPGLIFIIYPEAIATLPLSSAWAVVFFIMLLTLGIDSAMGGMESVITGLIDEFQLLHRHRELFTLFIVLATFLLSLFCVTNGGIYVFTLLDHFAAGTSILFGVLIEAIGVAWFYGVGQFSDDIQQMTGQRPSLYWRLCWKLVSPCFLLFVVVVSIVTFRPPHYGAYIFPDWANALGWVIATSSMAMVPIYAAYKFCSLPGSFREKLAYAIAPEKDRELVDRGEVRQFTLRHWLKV
Series [12] deals with Neuronal acetylcholine receptor; alpha3/beta2 (Rattus norvegicus, UniProt P04757+P12390). The experiment in a line: Displacement of [3H] epibatidine from rat alpha3beta2 nAChR by beta scintillation counting. Format: protein-complex assay.
Series [13] addresses Histamine H1 receptor (Homo sapiens) (UniProt P35367). Kind of series: Displacement of [3H]Pyrilamine from H1 histamine receptor at 10 uM.
The target in series [14] is T3, Alpha-1A adrenergic receptor (Homo sapiens) (UniProt P35348).
T3 sequence (whole entry): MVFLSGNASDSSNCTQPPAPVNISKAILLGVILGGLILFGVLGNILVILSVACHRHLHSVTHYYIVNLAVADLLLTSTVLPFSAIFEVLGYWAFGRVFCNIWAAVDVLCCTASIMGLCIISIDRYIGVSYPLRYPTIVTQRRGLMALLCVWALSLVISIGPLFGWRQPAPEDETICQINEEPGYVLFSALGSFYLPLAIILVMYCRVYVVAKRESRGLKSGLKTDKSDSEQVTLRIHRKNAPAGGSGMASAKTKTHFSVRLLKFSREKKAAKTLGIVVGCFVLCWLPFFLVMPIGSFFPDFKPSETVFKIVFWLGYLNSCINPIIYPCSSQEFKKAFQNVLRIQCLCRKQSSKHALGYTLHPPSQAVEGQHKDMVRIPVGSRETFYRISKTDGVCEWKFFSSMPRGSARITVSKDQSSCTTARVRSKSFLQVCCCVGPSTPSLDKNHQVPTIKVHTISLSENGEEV
Kind of series: Displacement of [3H]Prazosin from alpha1A adrenergic receptor at 10 uM.

The target in series [15] is 5-hydroxytryptamine receptor 7 (Homo sapiens) (UniProt P34969). The experiment in a line: Displacement of [3H]LSD from 5-HT7 at 10 uM.
Sequence of 5-hydroxytryptamine receptor 7 (Homo sapiens) (P34969 whole entry): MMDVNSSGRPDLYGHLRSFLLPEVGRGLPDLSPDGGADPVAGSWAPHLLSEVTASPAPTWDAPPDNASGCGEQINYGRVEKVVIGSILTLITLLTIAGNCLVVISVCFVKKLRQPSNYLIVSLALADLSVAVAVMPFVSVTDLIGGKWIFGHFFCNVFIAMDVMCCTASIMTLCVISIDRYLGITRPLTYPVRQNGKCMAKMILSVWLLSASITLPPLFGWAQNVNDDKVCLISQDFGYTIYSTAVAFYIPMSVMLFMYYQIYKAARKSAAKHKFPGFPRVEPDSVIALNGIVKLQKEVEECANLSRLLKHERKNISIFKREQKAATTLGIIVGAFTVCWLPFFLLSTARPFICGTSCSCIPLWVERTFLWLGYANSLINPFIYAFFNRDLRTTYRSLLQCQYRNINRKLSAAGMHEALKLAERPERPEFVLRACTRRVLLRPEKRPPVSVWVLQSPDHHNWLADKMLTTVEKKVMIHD

Sequence of Neuronal acetylcholine receptor; alpha2/beta4 (P12389 whole entry): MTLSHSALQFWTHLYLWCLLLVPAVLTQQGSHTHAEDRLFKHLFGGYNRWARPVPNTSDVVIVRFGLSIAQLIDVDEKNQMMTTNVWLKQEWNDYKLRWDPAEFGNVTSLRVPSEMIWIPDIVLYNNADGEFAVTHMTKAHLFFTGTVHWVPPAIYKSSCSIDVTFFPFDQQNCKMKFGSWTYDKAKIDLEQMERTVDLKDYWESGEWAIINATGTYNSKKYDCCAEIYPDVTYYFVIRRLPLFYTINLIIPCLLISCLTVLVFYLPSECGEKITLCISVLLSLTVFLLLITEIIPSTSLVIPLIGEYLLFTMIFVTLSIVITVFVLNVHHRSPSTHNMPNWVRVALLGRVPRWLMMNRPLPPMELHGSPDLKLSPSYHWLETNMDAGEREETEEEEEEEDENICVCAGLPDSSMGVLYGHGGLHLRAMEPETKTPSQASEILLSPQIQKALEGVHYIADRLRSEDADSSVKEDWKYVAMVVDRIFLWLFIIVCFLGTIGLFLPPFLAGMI
Sequence of Neuronal acetylcholine receptor; alpha2/beta4 (P12392 whole entry): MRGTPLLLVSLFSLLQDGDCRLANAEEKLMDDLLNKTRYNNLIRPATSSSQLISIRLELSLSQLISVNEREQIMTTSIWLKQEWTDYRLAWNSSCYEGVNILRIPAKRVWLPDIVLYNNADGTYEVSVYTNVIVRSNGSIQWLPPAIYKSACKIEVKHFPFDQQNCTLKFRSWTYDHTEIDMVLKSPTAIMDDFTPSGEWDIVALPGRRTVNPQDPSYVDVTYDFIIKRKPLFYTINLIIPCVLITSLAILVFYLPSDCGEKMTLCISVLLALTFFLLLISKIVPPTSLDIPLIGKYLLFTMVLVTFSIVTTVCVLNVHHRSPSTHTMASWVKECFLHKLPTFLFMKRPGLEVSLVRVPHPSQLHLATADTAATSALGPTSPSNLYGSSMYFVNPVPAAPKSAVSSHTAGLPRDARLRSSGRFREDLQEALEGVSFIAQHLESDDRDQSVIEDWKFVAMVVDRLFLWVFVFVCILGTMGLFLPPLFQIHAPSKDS
Sequence of Histamine H1 receptor (Homo sapiens) (P35367 whole entry): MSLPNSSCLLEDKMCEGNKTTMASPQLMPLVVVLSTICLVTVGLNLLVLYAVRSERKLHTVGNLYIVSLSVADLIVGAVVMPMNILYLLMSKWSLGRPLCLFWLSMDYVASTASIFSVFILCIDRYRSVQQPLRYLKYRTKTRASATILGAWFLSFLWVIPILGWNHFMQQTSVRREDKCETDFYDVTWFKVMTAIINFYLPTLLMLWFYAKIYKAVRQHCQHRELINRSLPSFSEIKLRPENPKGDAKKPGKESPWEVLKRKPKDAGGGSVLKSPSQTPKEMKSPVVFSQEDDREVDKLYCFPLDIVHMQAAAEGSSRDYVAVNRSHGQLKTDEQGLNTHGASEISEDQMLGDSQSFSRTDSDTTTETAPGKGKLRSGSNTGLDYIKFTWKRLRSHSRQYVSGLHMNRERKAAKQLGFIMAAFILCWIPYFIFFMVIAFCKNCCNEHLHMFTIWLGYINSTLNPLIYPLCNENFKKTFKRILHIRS

For the compound `CNC(=O)OCC[C@H]1C[C@@H]1c1cncc(OC[C@@H]2CCN2)c1`, the inhibition constant (Ki) in [1] is 1890 nM; in series [9], greater than 10000 nM; in [12], 9.8 nM. Further, the inhibition in series [2] is 14.1%; in series [3], -0.6%; in [6], -1.5%; in series [8], -6.4%; in series [11] it was 63%; in [13], 30.5%. The inhibition amounted to 2.5% in series [14] and 32.1% in series [15]. Moreover, the outcome in series [4] and in series [7] was inactive. Further, in series [5], the “inhibition (INH)” value was “<= 25%”. In [10], the Efficacy amounted to 17%.

`OCC[C@H]1C[C@@H]1c1cncc(OC[C@@H]2CCN2)c1`: the figures for the Ki in series [1], in series [9] and in series [12] were 249 nM, 6520 nM and 3 nM, respectively. Also, the inhibition is -4.5% in series [2]; -8.4% in series [3]; 25.6% in [6]; -7.1% in series [8]; 43.7% in [11]; 41.4% in series [13]. In addition, the inhibition in [14] is -1.6%; in series [15] it was 24.9%. The result in series [4] and in [7] was inactive. Further, the “inhibition (INH)” value in [5] is “<= 25%”. For the same compound, the Efficacy in series [10] was determined as 21%.

For the compound `COCC[C@H]1C[C@@H]1c1cncc(OC[C@@H]2CCN2)c1`, the inhibitory constant (Ki) in series [1] was 236 nM; in [9], greater than 10000 nM; in series [12] it was 2.4 nM. For the same compound, the inhibition in [2] is 8.6%; in series [3] it was 0.5%; in series [6] it was 19.1%; in series [8], 1.4%; in [11], 21.7%; in series [13], -4.8%. Moreover, the inhibition was -1.6% in [14] and 22.7% in series [15]. Further, the result in series [4] and in series [7] was inactive. In addition, the “inhibition (INH)” value in [5] is listed as “<= 25%”. For the same compound, the Efficacy in series [10] worked out at 6%.

By Ki is commonly meant a dissociation constant, usually derived from enzyme kinetics or from competition with a known ligand. Broadly, the inhibition is the change of the read-out against control, counted positive when it falls.

The values above are taken from ChEMBL document CHEMBL2021777 (J Med Chem, 2012).
